Measured values taken from ChEMBL document CHEMBL1149424, “Synthesis of functionalized 1,8-naphthyridinones and their evaluation as novel, orally active CB1 receptor inverse agonists” (Bioorg Med Chem Lett, 2006).

Tests used:
Cannabinoid receptor 1 = Cannabinoid receptor 1 (Homo sapiens, UniProt P21554); test: Binding affinity at the CB1 receptor
Cannabinoid receptor 2 = Cannabinoid receptor 2 (Homo sapiens, UniProt P34972); test: Binding affinity at the CB2 receptor
Mus musculus [1] = test: Reduction in body weight overnight (18 hrs) in wild type C57BL/6 mice at 10 mg/kg; assay type: functional; parameters: scale not given: the % may be the effect or the level left
Outline: (§1)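 Ad libitum fed 12-week-old male C57BL/6 mice, n = 12 per group, given the compound orally at 1, 3 or 10 mpk in 0.225% methylcellulose/10% Tween 80 about 30 min before the dark phase. Food intake measured at 2 h and overnight. Overnight (18 h) body weight gain recorded and compared with vehicle.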

[2] = Oral bioavailability in Sprague-Dawley rat; assay type: ADME, organism-based; settings: in vivo
[3] = Oral bioavailability in C57BL/6 mouse; assay type: ADME, organism-based; settings: in vivo
[4] = Oral bioavailability in Beagle dog; assay type: ADME, organism-based, Canis lupus familiaris; settings: in vivo
[5] = Oral bioavailability in rhesus macaque; assay type: ADME, organism-based, Macaca mulatta; settings: rhesus monkey, in vivo
[6] = Plasma clearance in Sprague-Dawley rat; assay type: ADME, organism-based
[7] = Plasma clearance in C57BL/6 mouse; assay type: ADME, organism-based
[8] = Plasma clearance in Beagle dog; assay type: ADME, organism-based, Canis lupus familiaris
[9] = Plasma clearance in rhesus macaque; assay type: ADME, organism-based, Macaca mulatta; settings: rhesus monkey
[10] = Half life in Sprague-Dawley rat; assay type: ADME, organism-based; settings: in vivo
[11] = Half life in C57BL/6 mouse; assay type: ADME, organism-based; settings: in vivo
[12] = Half life in Beagle dog; assay type: ADME, organism-based, Canis lupus familiaris; settings: in vivo
[13] = Half life in rhesus macaque; assay type: ADME, organism-based, Macaca mulatta; settings: rhesus monkey, in vivo
[14] = Rat brain to plasma ratio at 0.25 hrs post iv dosing; assay type: ADME, organism-based; settings: Sprague-Dawley
Outline: (§2)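 Sprague–Dawley rats were dosed intravenously as part of a pharmacokinetic profile. Brain and plasma concentrations were sampled at 0.25 h and at 4 h post-dose and expressed as a brain-to-plasma ratio.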

[15] = Rat brain to plasma ratio at 4 hrs post iv dosing; assay type: ADME, organism-based; settings: Sprague-Dawley; outline: as §2
Mus musculus [16] = test: Reduction in food intake in wild type C57BL/6 mice at 2 hrs after administration of 10 mg/kg, po; assay type: functional; parameters: scale not given: the % may be the effect or the level left; outline: as §1
Rattus norvegicus [17] = test: Reduction in food intake in SD rat at 18 hrs after administration of 0.3 mg/kg, po; assay type: functional, Sprague-Dawley; parameters: scale not given: the % may be the effect or the level left
Outline: (§3)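 Diet-induced obese Sprague–Dawley rats, six per treatment group, dosed orally with the compound in 10% Tween 80 in water 30–60 min before dark onset. Food cups weighed every 5 min in an automated system over the 18 h after dosing. Overnight body weight change also recorded. Suppression is expressed relative to vehicle-treated controls.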

Rattus norvegicus [18] = test: Reduction in food intake in SD rat at 18 hrs after administration of 1.0 mg/kg, po; assay type: functional, Sprague-Dawley; parameters: scale not given: the % may be the effect or the level left; outline: as §3
Rattus norvegicus [19] = test: Reduction in food intake in SD rat at 18 hrs after administration of 3.0 mg/kg, po; assay type: functional, Sprague-Dawley; parameters: scale not given: the % may be the effect or the level left; outline: as §3

Chain of Cannabinoid receptor 2 (P34972 whole entry): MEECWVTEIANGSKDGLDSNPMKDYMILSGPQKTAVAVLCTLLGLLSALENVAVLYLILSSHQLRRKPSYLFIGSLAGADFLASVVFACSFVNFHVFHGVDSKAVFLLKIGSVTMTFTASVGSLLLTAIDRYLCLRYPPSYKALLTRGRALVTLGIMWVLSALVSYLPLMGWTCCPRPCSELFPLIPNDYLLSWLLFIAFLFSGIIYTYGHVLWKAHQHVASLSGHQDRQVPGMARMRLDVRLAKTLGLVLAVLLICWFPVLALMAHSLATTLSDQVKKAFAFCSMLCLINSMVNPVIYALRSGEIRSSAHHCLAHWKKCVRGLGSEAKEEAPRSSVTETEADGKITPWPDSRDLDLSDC
Chain of Cannabinoid receptor 1 (P21554 whole entry): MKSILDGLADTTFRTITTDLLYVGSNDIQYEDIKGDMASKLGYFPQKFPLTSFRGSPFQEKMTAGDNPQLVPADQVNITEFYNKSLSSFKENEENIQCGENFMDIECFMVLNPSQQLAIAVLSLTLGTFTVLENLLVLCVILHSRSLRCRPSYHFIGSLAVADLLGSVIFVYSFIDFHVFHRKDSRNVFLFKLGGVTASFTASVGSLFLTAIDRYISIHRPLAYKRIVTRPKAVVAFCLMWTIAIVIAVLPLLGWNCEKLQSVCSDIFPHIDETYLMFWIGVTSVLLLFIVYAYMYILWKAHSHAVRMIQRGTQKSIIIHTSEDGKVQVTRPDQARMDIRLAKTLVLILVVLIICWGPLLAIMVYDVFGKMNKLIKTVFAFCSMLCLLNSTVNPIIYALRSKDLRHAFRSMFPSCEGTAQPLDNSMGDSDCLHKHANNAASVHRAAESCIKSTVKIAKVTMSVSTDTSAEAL

Structure (SMILES) | IC50 (Cannabinoid receptor 1) [nM] | IC50 (Cannabinoid receptor 2) [nM] | further results
CC(=O)c1c(N)c2cc(-c3ccc(Cl)cc3)c(-c3ccc(Cl)cc3Cl)nc2n(C)c1=O | 120 | 1100 | 
CC(=O)c1c(NC(=O)CO)c2cc(-c3ccc(Cl)cc3)c(-c3ccc(Cl)cc3Cl)nc2n(C)c1=O | 46 | 3600 | 
COCCn1c(=O)c(C(C)=O)c(NC(C)=O)c2cc(-c3ccc(Cl)cc3)c(-c3ccc(Cl)cc3Cl)nc21 | 3.7 | 1800 | 
CC(=O)Nc1c(C(C)=O)c(=O)n(Cc2ccccc2)c2nc(-c3ccc(Cl)cc3Cl)c(-c3ccc(Cl)cc3)cc12 | 2.3 | 5100 | 
CC(=O)Nc1c(C)c(=O)n(C)c2nc(-c3ccc(Cl)cc3Cl)c(-c3ccc(Cl)cc3)cc12 | 26 | 1500 | 
CC(=O)Nc1c(C(C)=O)c(=O)n(CCO)c2nc(-c3ccc(Cl)cc3Cl)c(-c3ccc(Cl)cc3)cc12 | 32 | 1500 | 
CC(=O)Nc1c(C(C)=O)c(=O)n(C)c2nc(-c3ccc(Cl)cc3Cl)c(-c3ccc(Cl)cc3)cc12 [NAPHTHYRIDINONE] |  | 4100 | Activity (Mus musculus [1]): 88%; bioavailability [2]: 93%; bioavailability [3]: 70%; bioavailability [4]: 100%; bioavailability [5]: 96%; clearance [6]: 12 mL/min/kg; clearance [7]: 13.9 mL/min/kg; clearance [8]: 4.4 mL/min/kg; clearance [9]: 1.4 mL/min/kg; half-life [10]: > 8 h; half-life [11]: > 8 h; half-life [12]: > 24 h; half-life [13]: 22 h; Kp at 0.25 h [14]: 0.9; Kp at 4 h [15]: 2.7; Activity (Mus musculus [16]): 49%; Activity (Rattus norvegicus [17]): 22%; Activity (Rattus norvegicus [18]): 39%; Activity (Rattus norvegicus [19]): 68%
CC(=O)Nc1c(C(C)=O)c(=O)n(CC2CCCO2)c2nc(-c3ccc(Cl)cc3Cl)c(-c3ccc(Cl)cc3)cc12 (centres undefined) | 5.2 | 1400 | 
CC(=O)Nc1c(N(C)C)c(=O)n(C)c2nc(-c3ccc(Cl)cc3Cl)c(-c3ccc(Cl)cc3)cc12 | 20 | 2500 | 
CC(=O)c1c(N(C)C)c2cc(-c3ccc(Cl)cc3)c(-c3ccc(Cl)cc3Cl)nc2n(C)c1=O | 96 | 1400 | 
CC(=O)Nc1cc(=O)n(C)c2nc(-c3ccc(Cl)cc3Cl)c(-c3ccc(Cl)cc3)cc12 | 110 | 380 | 
CC(=O)Nc1c(C(C)C)c(=O)n(C)c2nc(-c3ccc(Cl)cc3Cl)c(-c3ccc(Cl)cc3)cc12 | 15 | 5400 | 
CC(=O)Nc1c(C#N)c(=O)n(C)c2nc(-c3ccc(Cl)cc3Cl)c(-c3ccc(Cl)cc3)cc12 | 35 | 720 | 
CC(=O)c1c(C)c2cc(-c3ccc(Cl)cc3)c(-c3ccc(Cl)cc3Cl)nc2n(C)c1=O | 55 | 1400 | 
CC(=O)Nc1c(C(C)=O)c(=O)[nH]c2nc(-c3ccc(Cl)cc3Cl)c(-c3ccc(Cl)cc3)cc12 | 77 | 1400 | 
CC(=O)Nc1c(C(C)=O)c(=O)n(CC(C)C)c2nc(-c3ccc(Cl)cc3Cl)c(-c3ccc(Cl)cc3)cc12 | 2.3 | 6200 | 
COc1c(NC(C)=O)c2cc(-c3ccc(Cl)cc3)c(-c3ccc(Cl)cc3Cl)nc2n(C)c1=O | 24 | 1100 | 
COCC(=O)Nc1c(C(C)=O)c(=O)n(C)c2nc(-c3ccc(Cl)cc3Cl)c(-c3ccc(Cl)cc3)cc12 | 24 | 3200 | 
